By Inhibition is commonly meant the share of the control response that was lost under treatment. A word on the IC50: it is the point on the concentration scale where inhibition reaches its midpoint. The term ED50 denotes the dose that gives a 50% effect, or the effect in half of the subjects. In general, half-life refers to the time needed for the level to fall by half in the phase considered. One may read the inhibition in vivo as the change of the read-out against control, counted positive when it falls. Read a low inhibition in vivo as a weak effect. As a reminder, the bioavailability is dose-corrected exposure relative to a reference, in per cent. Higher therefore signals much systemic uptake. In general, Cmax refers to the maximum level reached in the sampled fluid or tissue.

Data set [1] can be described thus: Compound was tested for inhibition of Ascaris -induced bronchoconstriction in squirrel monkeys. The class given is functional.
The species entered for data set [2] is Homo sapiens. Put plainly: Compound was evaluated for production of leukotriene B4 in human whole blood (HWB) activated with ionophore A-23187. The class given is functional. The method, boiled down:
(§1)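 LTB4 generation triggered by Ca2+ ionophore A23187 in human peripheral blood polymorphonuclear leukocytes or in human whole blood; inhibitor potency expressed as IC50 (nM).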

The species named for data set [3] is Rattus norvegicus. Put plainly: Inhibition of LTB4 levels in rat pleural exudates. The class given is functional. The essentials: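 Rat pleurisy: carrageenan injected into the pleural cavity, followed 16-20 h later by ionophore A23187; LTB4 measured in pleural exudate 6 h after oral dosing; ED50 derived.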
Data set [4] can be described thus: Plasma half-life in dogs in the presence of PEG 400/water(3:1). The settings on record: dog. The class given is ADME, organism-based, Canis lupus familiaris. The method, boiled down: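 Dog PK: free base given iv in PEG-400/water (3:1); plasma levels followed and half-life estimated from the intravenous administration.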
For data set [5], the target named is T1, Polyunsaturated fatty acid 5-lipoxygenase (Homo sapiens, UniProt P09917).
T1 sequence (P09917 whole entry): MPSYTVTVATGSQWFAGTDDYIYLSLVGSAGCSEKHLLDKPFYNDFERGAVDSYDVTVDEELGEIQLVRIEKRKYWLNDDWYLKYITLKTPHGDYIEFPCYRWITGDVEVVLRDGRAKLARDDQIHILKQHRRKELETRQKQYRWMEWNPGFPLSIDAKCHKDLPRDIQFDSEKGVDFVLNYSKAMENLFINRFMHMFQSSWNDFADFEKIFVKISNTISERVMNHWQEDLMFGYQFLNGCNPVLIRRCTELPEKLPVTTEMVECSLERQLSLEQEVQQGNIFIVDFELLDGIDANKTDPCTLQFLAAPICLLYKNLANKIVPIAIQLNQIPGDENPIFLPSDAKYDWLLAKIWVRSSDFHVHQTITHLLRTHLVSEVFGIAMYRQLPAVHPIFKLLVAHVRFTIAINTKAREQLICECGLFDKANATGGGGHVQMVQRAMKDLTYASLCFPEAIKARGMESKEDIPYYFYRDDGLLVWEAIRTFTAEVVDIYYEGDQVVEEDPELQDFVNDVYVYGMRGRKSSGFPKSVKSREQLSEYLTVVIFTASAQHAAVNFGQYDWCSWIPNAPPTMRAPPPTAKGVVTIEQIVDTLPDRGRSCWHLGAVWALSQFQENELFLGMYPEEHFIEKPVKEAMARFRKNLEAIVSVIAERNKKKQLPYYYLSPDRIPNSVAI
As to the kind of experiment: Inhibition of oxidation of arachidonic acid by human 5-Lipoxygenase using spectrophotometric assay. The class given is functional. The method, boiled down: (§2)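 Soluble extracts of Sf9 insect cells overexpressing human 5-LO; arachidonic acid oxidation followed spectrophotometrically as 5-H(P)ETE production; IC50 values.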

The species entered for data set [6] is Homo sapiens. Put plainly: Compound was evaluated for production of leukotriene B4 in Ca+2 -ionophore -activated human polymorphonuclear (HPMN) leukocytes. The class given is functional. The essentials: as §1
In data set [7] the test system is Canis familiaris. Put plainly: Ex Vivo generation of LTB4 by whole blood stimulated with calcium ionophore A-23187 in anesthetized dogs. The class given is functional, Canis lupus familiaris. The method, boiled down:
(§3)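 Anesthetized dogs receiving iv infusion (µg/kg/min, dose-ranging). Baseline urinary LTE4 excretion measured over 5-7 h after infusion start; ex vivo LTB4 generation by whole blood stimulated with calcium ionophore A23187. ED50 in µg/kg/min.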

The subject of data set [8] is Rattus norvegicus. Put plainly: compound was tested for inhibition of ovalbumin- induced dyspnea in inbred hyperreactive rats at 0.5 mg/kg. The class given is functional.
The species entered for data set [9] is Canis familiaris. Put plainly: Inhibition of urinary LTE4 levels in dogs. The class given is functional, Canis lupus familiaris, Urine. The method, boiled down: as §3
The test system of a further data set is Ovis aries. Put plainly: Compound was tested for inhibition of Ascaris -induced bronchoconstriction in sheep at 2.5 ug/kg intravenous administration. The class given is functional. The essentials:
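Conscious allergic sheep (n = 4) received an iv bolus of 0.2 mg/kg and then a constant iv infusion of 2.5 µg/kg/min before Ascaris antigen challenge. Percent inhibition was scored separately for the early-phase and late-phase bronchoconstriction.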

Data set [10] is described as follows: Plasma half-life in rats in the presence of PEG 400/water(3:1). The class given is ADME, organism-based. The note with it: rat.
Data set [11] deals with T1, Polyunsaturated fatty acid 5-lipoxygenase. Put plainly: Compound was evaluated for the potency to inhibit oxidation of arachidonic acid by human recombinant 5-Lipoxygenase using a spectrophotometric assay. The class given is functional. The method, boiled down: as §2
Data set [12] can be described thus: Bioavailability in rat (Sprague-Dawley) (male). The class given is ADME, organism-based. The note with it: in vivo. The method, boiled down:
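Oral dosing as HCl salt in 0.5% methocel suspension at 20 mg/kg (10 mL/kg); iv dosing of free base in PEG-400/water (3:1) at 5 mg/kg into jugular vein. Serial jugular blood to 24 h; plasma protein precipitated with acetonitrile, parent quantified by reverse-phase HPLC against spiked-plasma standards. F = (AUCpo × dose_iv)/(AUCiv × dose_po) × 100, over 0-24 h.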

Data set [13] can be described thus: Maximum concentration of unchanged drug in rat plasma in the period 0-24 hr after dosing. The class given is ADME, organism-based. The essentials:
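Rats dosed orally as HCl salt in 0.5% methocel suspension (10 mL/kg); jugular blood drawn before dosing and 0.5, 1, 2, 4, 6, 8, 10, 24 h after. Plasma deproteinized with equal volume acetonitrile; parent drug measured by reverse-phase HPLC peak area against standard curves from spiked rat plasma.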

For the molecule `N#Cc1cc(-c2ccoc2)c2ccc(OCc3cccc(C4(O)CC5COC(C4)O5)n3)cc2c1` (stereo not given), the Inhibition in [1] is given as 53%. Further, the figures for the IC50 (in the data set filed under Homo sapiens [2]; in data set [5]; in the data set filed under Homo sapiens [6]) were 42 nM, 20 nM and 1.6 nM, respectively. Moreover, the median effective dose (ED50) in the data set filed under Rattus norvegicus [3] is 0.3 mg/kg; in the data set with Canis familiaris [7], 0.45 µg/min/kg; in the data set filed under Canis familiaris [9], 0.23 µg/min/kg. Also, the half-life in data set [4] was 16 h; in data set [10] it was 5 h. The molecule further gave an inhibition in vivo at 0.5 mg/kg in the data set with Rattus norvegicus [8] of 60%. This molecule also returned an inhibition in vivo at 0.0025 mg/kg with Ovis aries of 50%.

In the case of `N#Cc1cc(-c2ccoc2)c2ccc(OCc3cncc(C4(O)CCOCC4)c3)cc2c1`, the IC50 was 100 nM in the data set filed under Homo sapiens [2], 100 nM in data set [5] and 10 nM in the data set filed under Homo sapiens [6].

With `N#Cc1cc(-c2ccoc2)c2ccc(OCc3csc(C4(O)CCOCC4)n3)cc2c1`, the results for the IC50 (in the data set listed under Homo sapiens [2]; in data set [5]; in the data set listed under Homo sapiens [6]) were 300 nM, 160 nM and 9 nM, respectively.

As to `N#Cc1cc(-c2ccoc2)c2ccc(OCc3ccc4ccc(C5(O)CCOCC5)cc4n3)cc2c1`, the IC50 stood at 1000 nM in data set [5] and 44 nM in the data set listed under Homo sapiens [6].

In the case of `N#Cc1cc(-c2ccoc2)c2ccc(COc3cccc(C4(O)CC5COC(C4)O5)n3)cc2c1` (stereo not given), the IC50 in the data set filed under Homo sapiens [2] amounted to 67 nM; in [5], 80 nM; in the data set filed under Homo sapiens [6], 3.1 nM.

In the case of `N#Cc1cc(-c2ccoc2)c2ccc(OCc3ccnc(C4(O)CCOCC4)c3)cc2c1`, the figures for the IC50 (in the data set filed under Homo sapiens [2]; in data set [11]; in the data set filed under Homo sapiens [6]) were 250 nM, 350 nM and 5 nM, respectively.

As for `N#Cc1cc(-c2ccoc2)c2ccc(OCc3cccc(C4(O)CCOCC4)n3)cc2c1`, the figures for the IC50 (in the data set listed under Homo sapiens [2]; in data set [11]; in the data set filed under Homo sapiens [6]) were 30 nM, 15 nM and 0.6 nM, respectively.

`N#Cc1cc(-c2ccoc2)c2ccc(OCc3cccc(C4(O)CCOCC4)c3)cc2c1` came in with a bioavailability in data set [12] of less than 5%. The molecule also showed a Cmax in data set [13] of 1000 nM.

For the molecule `N#Cc1cc(-c2ccoc2)c2ccc(OCc3cc(C4(O)CCOCC4)ccn3)cc2c1`, the IC50 in the data set listed under Homo sapiens [2] was determined as 50 nM; in data set [5], 70 nM; in the data set filed under Homo sapiens [6], 3.5 nM.

`CC(C)(C)Sc1c(CC(C)(C)C(=O)O)n(Cc2ccc(Cl)cc2)c2ccc(OCc3ccc4ccccc4n3)cc12` [QUIFLAPON]: the Inhibition in [1] is recorded as 71%. In addition, the ED50 in the data set listed under Rattus norvegicus [3] worked out at 0.15 mg/kg; with Canis familiaris [7], 0.5 µg/min/kg; in the data set filed under Canis familiaris [9], 1 µg/min/kg. In addition, the inhibition in vivo at 0.5 mg/kg in the data set on Rattus norvegicus [8] came out at 56%. This molecule also yielded an inhibition in vivo at 0.0025 mg/kg in the data set on Ovis aries greater than 75%.

In turn, `CC(c1cc2ccccc2s1)N(O)C(N)=O` (stereo not given) [ZILEUTON] yielded an IC50 in the data set listed under Homo sapiens [2] of 2000 nM.

Source of the values: ChEMBL document CHEMBL1130137, “Substituted (pyridylmethoxy)naphthalenes as potent and orally active 5-lipoxygenase inhibitors; synthesis, biological profile, and pharmacokinetics of L-739,010” (J Med Chem, 1997).
